Test results reported in PMC8669716 (ACS Pharmacology & Translational Science, 2021).
One block for each molecule: values may come before it.

Tests used:
[1] = target: T1, human recombinant LSD1 enzyme (Homo sapiens, UniProt O60341); assay: LSD1 HTRF assay; assay type: biochemical
AML cell line TF-1a = assay: AML cell viability; assay type: cell-based; settings: for EC50: TF-1a, read-out: EC50 viability, AML cell lines
SCLC patients = settings: cited from earlier work
SCLC cell line NCI-H510A = assay: SCLC cell viability; assay type: cell-based; settings: Homo sapiens, 240 h, read-out: EC50 viability NCI-H510A
LSD1 in MV(4;11) cells = LSD1 in MV(4;11) cells (Homo sapiens, UniProt O60341); assay: LSD1 target engagement; assay type: cell-based; settings: 24 h, 2000, 200, 20 and 2 nM
[2] = target: recombinant LSD1 / GFI1B SNAG domain peptide interaction (Homo sapiens, UniProt O60341); assay: GFI1B-peptide/LSD1 interaction assay; assay type: binding; settings: 2 μM, 200 nM, 20 nM and 2 nM
[3] = target: INSM1/LSD1 interaction in NCI-H510A cells (Homo sapiens, UniProt O60341); assay: INSM1/LSD1 interaction ELISA on NCI-H510A lysates; assay type: cell-based; settings: 24 h, 2000, 200, 20 and 2 nM
[4] = system: GRP gene expression in NCI-H510A cells; assay: GRP gene expression by qRT-PCR; assay type: cell-based; settings: 6 days, 2000, 200, 20 and 2 nM
Procedure, shortened: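 NCI-H510A SCLC cells (mycoplasma-free) seeded at 0.5 million per 5 mL complete RPMI-1640 (10% FBS, 2 mM l-glutamine). They were treated with test compound at 2000, 200, 20 and 2 nM for 6 days at 37 °C, 5% CO2. Pellets of 0.5 million cells were PBS-washed and stored at −80 °C, then total RNA was extracted for qRT-PCR of GRP; N = 1, n = 3.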

RR-AML patients = settings: cited from earlier work
[5] = Stability in aqueous buffer; assay type: physicochemical; settings: aqueous buffer at 37 °C, LCMS, day 6
Procedure, shortened: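 A 20 mM DMSO solution of test compound was diluted with PBS and held at 37 °C. Samples were analysed by LCMS at T = 0, 4 and 6 days, using one of three compound-specific HPLC method conditions.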

[6] = cited from earlier work
[7] = target: T1, human recombinant LSD1 enzyme; assay: LSD1 peroxidase; assay type: biochemical
[8] = target: T2, human recombinant LSD2 enzyme (Homo sapiens, UniProt Q8NB78); assay: LSD2 HTRF assay; assay type: biochemical; settings: read-out: LSD2 inhibition
T2 sequence (Q8NB78 1-822): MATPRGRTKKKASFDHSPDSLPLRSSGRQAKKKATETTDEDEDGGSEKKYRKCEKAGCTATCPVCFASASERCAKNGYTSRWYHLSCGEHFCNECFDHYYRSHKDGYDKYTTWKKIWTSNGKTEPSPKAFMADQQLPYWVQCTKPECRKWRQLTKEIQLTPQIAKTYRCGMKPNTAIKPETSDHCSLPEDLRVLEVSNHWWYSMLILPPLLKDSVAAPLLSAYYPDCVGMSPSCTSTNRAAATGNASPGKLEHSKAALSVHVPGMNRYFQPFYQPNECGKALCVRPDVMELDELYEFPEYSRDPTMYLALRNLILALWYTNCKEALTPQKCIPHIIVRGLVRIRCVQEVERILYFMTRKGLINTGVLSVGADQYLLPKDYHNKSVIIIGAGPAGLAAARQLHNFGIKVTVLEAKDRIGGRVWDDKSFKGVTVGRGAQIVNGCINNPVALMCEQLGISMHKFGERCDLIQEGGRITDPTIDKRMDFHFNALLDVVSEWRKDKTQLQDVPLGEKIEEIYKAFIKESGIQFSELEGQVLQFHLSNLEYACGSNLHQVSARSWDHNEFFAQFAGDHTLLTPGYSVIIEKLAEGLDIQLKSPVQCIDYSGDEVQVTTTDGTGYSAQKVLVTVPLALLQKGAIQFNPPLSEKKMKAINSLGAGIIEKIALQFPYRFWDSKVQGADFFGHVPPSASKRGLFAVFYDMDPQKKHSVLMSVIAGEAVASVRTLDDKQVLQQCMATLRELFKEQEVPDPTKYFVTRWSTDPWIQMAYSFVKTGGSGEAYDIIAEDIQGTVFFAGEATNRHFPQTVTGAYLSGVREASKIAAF

[9] = system: CD11b induction in THP-1 cells; assay: AML differentiation: CD11b by flow cytometry; assay type: cell-based; settings: THP-1, 0.02 to 2000 nM, 96 h
LSD1 in NCI-H510A cells = LSD1 in NCI-H510A cells (Homo sapiens, UniProt O60341); assay: LSD1 target engagement; assay type: cell-based; settings: 24 h, 2000, 200, 20 and 2 nM
[10] = target: T1, human recombinant LSD1 enzyme; settings: incubation at 10-fold IC50, 100-fold dilution

fold less active than iadademstat in the LSD1 HTRF assay [1]: 491 fold
SMILES: O=C(O)c1ccc(CN2CCC(CN[C@@H]3C[C@H]3c3ccccc3)CC2)cc1 [GSK-2879552]
fold less active than iadademstat in the (TF-1a) AML viability assays (AML cell line TF-1a): 849 fold
G3/4 encephalopathy (SCLC patients): 10%

SMILES: c1ccc([C@@H]2C[C@H]2NC2CCNCC2)cc1 [OG-668]
EC50 (SCLC cell line NCI-H510A): 1.17 nM
LSD1 TE (LSD1 in MV(4;11) cells): high LSD1 TE at all concentrations tested
disruption of LSD1/GFI1B interaction [2]: shows reduction of the LSD1/GFI1B interaction in the 2 μM to 2 nM range
disruption of LSD1/INSM1 PPI [3]: reduction of the LSD1/INSM1 interaction at all four concentrations
effect on GRP expression [4]: reduce GRP expression at all concentrations

fold less active than iadademstat in the LSD1 HTRF assay [1]: 174 fold
SMILES: CN1CCN(C(=O)[C@H](CCCN[C@@H]2C[C@H]2c2ccc(F)cc2)NC(=O)c2ccc(-n3ccnn3)cc2)CC1 [bomedemstat]
fold less active than iadademstat in the (TF-1a) AML viability assays (AML cell line TF-1a): 345 fold

EC50 (SCLC cell line NCI-H510A): 0.16 nM
SMILES: N[C@H]1CC[C@H](N[C@@H]2C[C@H]2c2ccccc2)CC1 [iadademstat]
effect on GRP expression [4]: most potently inhibits the expression of the neuroendocrine biomarker (including at 2 nM)
safety and tolerability (RR-AML patients): safe and well-tolerated

EC50 (SCLC cell line NCI-H510A): > 2000 nM
SMILES: C#CCN(C)Cc1ccccc1 [pargyline]
EC50 (AML cell line TF-1a): > 2000 nM

T = 6 days purity (parent compound remaining) [5]: 4%
EC50 (SCLC cell line NCI-H510A): > 2000 nM
SMILES: NNCCc1ccccc1 [phenelzine]
EC50 (AML cell line TF-1a): > 2000 nM

EC50 (SCLC cell line NCI-H510A): 1.77 nM
SMILES: COc1ccc(-c2c(-c3ccc(C#N)c(F)c3)nc(N3CCC(N)CC3)n(C)c2=O)cc1F [pulrodemstat]
half-life ([6]; humans): ≈ 70 h
adverse events reported ([6]; monotherapy): Thrombocytopenia and neutropenia events

IC50 ([1]; LSD1 IC50, HTRF assay): 1300 nM
IC50 [7]: 2400 nM
inhibition at 10 µM [8]: < 50%
T = 6 days purity (parent compound remaining) [5]: 72%
EC50 (SCLC cell line NCI-H510A): 184 nM
disruption of LSD1/INSM1 PPI [3]: totally inactive
recovery of LSD1 activity upon jump dilution [10]: 62%
SMILES: C/C(=N\NC(=O)c1cccc(S(=O)(=O)N2CCN(C)CC2)c1)c1cc(Cl)ccc1O [seclidemstat]
induction of CD11b marker [9]: does not induce the CD11b marker
LSD1 TE (LSD1 in NCI-H510A cells): did not show any significant LSD1 TE at the concentrations tested
disruption of LSD1/GFI1B interaction [2]: does not disrupt the LSD1/GFI1B interaction
effect on GRP expression [4]: does not impact GRP expression
